Results published in article PMC10723041 (Science (New York, N.Y.), 2021).
Where two headings read alike, the source gives them in different places.

How the values were obtained:
[1] = molecular target: P. aeruginosa CSE (PaCSE) (Pseudomonas aeruginosa, UniProt Q9I6A0); test: H2S production enzymatic assay, PaCSE; assay type: biochemical; details: for inhibition of bCSEs (PaCSE): at considerably higher concentrations than for hCSE
S. aureus CSE (SaCSE) = S. aureus CSE (SaCSE) (Staphylococcus aureus, UniProt X5E0F1); test: H2S production enzymatic assay, SaCSE; assay type: biochemical; details: for inhibition of bCSEs (SaCSE): at considerably higher concentrations than for hCSE
persisters = test: Persister assay with H2S donor; assay type: cell-based
SaCSE = SaCSE (Staphylococcus aureus, UniProt X5E0F1); test: Microscale Thermophoresis; assay type: binding
P. aeruginosa PA14 [2] = test: P. aeruginosa intranasal lung infection model; assay type: in vivo, Swiss Webster mice; details: for lung bacterial burden, single agent: NL1 or Gm administered separately, lungs collected 5h after infection
[3] = tested on: P. aeruginosa PA14 and PAO1; test: Antibiotic potentiation; assay type: cell-based
P. aeruginosa PA14 [4] = test: Pyocyanin redox state in stationary phase culture; assay type: cell-based; details: well-aerated PA14; NL1 180 µM for 18 h
In short: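 Stationary-phase P. aeruginosa PA14 cultures (OD600 ~1.5) were well aerated and treated with test compound at 180 µM for 18 h. Pyocyanin redox state was judged visually by culture colour: blue/green for oxidized, light yellow for reduced. Comparators were untreated wt and a cbs/cse(−) mutant.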

S. aureus Newman = test: S. aureus sepsis; assay type: in vivo, Swiss Webster mice; details: NL1 or Gm alone
[5] = tested on: S. aureus RN4220 (MSSA) and USA300 (MRSA); test: Antibiotic potentiation; assay type: cell-based
[6] = tested on: different types of human cells; test: Toxicity to human cells; assay type: cell-based; details: various assays
P. aeruginosa PA14 [7] = test: Persister viability under antibiotic challenge; assay type: cell-based; details: wt cells, ciprofloxacin 10 µg/ml challenge
In short: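 Exponentially growing P. aeruginosa PA14 cultures were challenged with ciprofloxacin at 10 µg/ml. The viable cell fraction was followed over time as a killing curve, and the curve tail was taken as the persister population. Data are mean ± SE, n=3.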

[8] = Chronic exposure in animal model; assay type: in vivo; details: stringent animal model
S. aureus USA300 = test: Persister viability under antibiotic challenge; assay type: cell-based; details: wt cells, ciprofloxacin 10 µg/ml challenge
SaCSE H339A mutant = molecular target: T1, SaCSE H339A mutant (Staphylococcus aureus, UniProt X5E0F1, H339A); test: H2S generating activity of SaCSE H339A mutant; assay type: biochemical, S. aureus; details: for IC50: read-out: IC50 for SaCSE H339A mutant, mean ± SE, n=2
T1 sequence (X5E0F1 1-380 H339A): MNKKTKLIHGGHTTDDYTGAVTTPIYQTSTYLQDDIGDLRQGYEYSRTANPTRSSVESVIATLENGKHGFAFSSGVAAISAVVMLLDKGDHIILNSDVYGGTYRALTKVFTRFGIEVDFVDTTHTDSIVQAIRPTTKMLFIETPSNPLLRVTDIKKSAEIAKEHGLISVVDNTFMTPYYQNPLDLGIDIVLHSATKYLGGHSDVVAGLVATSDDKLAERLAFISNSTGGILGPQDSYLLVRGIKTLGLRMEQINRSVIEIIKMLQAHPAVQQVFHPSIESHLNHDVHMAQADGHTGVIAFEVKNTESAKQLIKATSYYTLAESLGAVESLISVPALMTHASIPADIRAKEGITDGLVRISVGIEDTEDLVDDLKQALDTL

[9] = to approximately the same extent as genetic inactivation of bCSE

In the case of `NOCC(=O)O` [AOAA, aminooxyacetic acid], the “inhibition of bCSEs (PaCSE)” value [1] is reported as “capable of inhibiting bCSEs” and the “inhibition of bCSEs (SaCSE)” value (S. aureus CSE (SaCSE)) is reported as “capable of inhibiting bCSEs”.

For `NCCO/C=C/[C@H](N)C(=O)O` [AVG, L-aminoethoxyvinylglycine], the “inhibition of bCSEs (PaCSE)” value [1] was “capable of inhibiting bCSEs” and the “inhibition of bCSEs (SaCSE)” value (S. aureus CSE (SaCSE)) was “capable of inhibiting bCSEs”.

With `C=CCSSSCC=C` [DATS, diallyl trisulfide] the “effect of H2S donor on anti-persister effect of NL1” value (persisters) was “prevented the anti-persister effect of NL1”.

With `NO` [HA, hydroxylamine] the “inhibition of bCSEs (PaCSE)” value [1] was “capable of inhibiting bCSEs” and the “inhibition of bCSEs (SaCSE)” value (S. aureus CSE (SaCSE)) was “capable of inhibiting bCSEs”.

With `O=C(O)CNC(=O)Cn1c(C(F)(F)F)cc2ccc(Br)cc21` [NL1F3] the “apparent KD for SaCSE (MST)” value (SaCSE) was “failed” and the IC50 (S. aureus CSE (SaCSE)) was greater than 200 µM.

With `O=C(O)CNC(=O)Cn1ccc2ccc(Br)cc21` [NL1] the “lung bacterial burden, combination with Gm” value (P. aeruginosa PA14 [2]; NL1 60 mg/kg together with Gm 2 mg/kg subcutaneous, 30 min after infection, lungs 5h after infection) was “markedly decreased”, the “lung bacterial burden, single agent” value (P. aeruginosa PA14 [2]) was “did not change significantly” and the Kd (SaCSE) was roughly 0.4 µM. The “sensitization of bCSE-deficient P. aeruginosa PA14 to Gm” value ([3]; cse mutant) was “failed to sensitize”, the “sensitization of wild type P. aeruginosa PA14 to Gm” value [3, 9] was “enhanced the killing effect of Gm” and the “culture coloration (pyocyanin redox state)” value (P. aeruginosa PA14 [4]) was “green-blue coloration characteristic of the oxidized pyocyanin”. For the same molecule, the “survival, single agent” value (S. aureus Newman) was “neither NL1 nor Gm alone increased survival”, the “sensitization of bCSE-deficient S. aureus RN4220 to Gm” value ([5]; cse mutant) was “failed to sensitize” and the “sensitization of wild type S. aureus RN4220 to Gm” value [5, 9] was “enhanced the killing effect of Gm”. For the same molecule, the “non-toxic concentration in human cells” value [6] was “at least 25 × of its minimal potentiator concentration”, the “effect on persisters, P. aeruginosa PA14” value (P. aeruginosa PA14 [7]) was “eliminated approximately the same amount of persisters as did genetic inactivation of cse/cbs” and the “adverse effects of chronic exposure” value [8] was “No adverse effects”. The “aqueous solubility relative to NL3” value (Aqueous solubility) was “higher aqueous solubility than NL3” and the “effect on persisters, S. aureus USA300” value (S. aureus USA300) was “eliminated approximately the same amount of persisters as did genetic inactivation of cse/cbs”.

In the case of `Cc1oc(Cn2ccc3ccc(Br)cc32)cc1C(=O)O` [NL2], the “reduction of inhibition in H339A mutant versus wt SaCSE” value (SaCSE H339A mutant) is reported as ~ 70 fold, the IC50 (SaCSE H339A mutant) is reported as 154 ± 94.8 µM and the “aqueous solubility relative to NL3” value (Aqueous solubility) is reported as “higher aqueous solubility than NL3”.

With `O=C(O)c1cc(Cn2ccc3ccc(-c4cc5cccc(Cl)c5s4)cc32)[nH]n1` [NL3] the IC50 ([1]; read-out: IC50 for PaCSE, L-cysteine at 100 μM) was 1.2 µM, the IC50 (SaCSE H339A mutant) was 1.7 ± 0.1 µM and the IC50 (S. aureus CSE (SaCSE); read-out: IC50 for SaCSE, L-cysteine at 100 μM) was 0.7 µM.

For `[Na+].[SH-]` [NaHS, reference compound], the “effect of exogenous sulfide on Gm potentiation by NL1, P. aeruginosa PA14” value [3] was “largely suppressed Gm potentiation” and the “effect of exogenous sulfide on Gm potentiation by NL1, S. aureus RN4220” value [5] was “largely suppressed Gm potentiation”.

In the case of gentamycin [Gm, reference compound], the “lung bacterial burden, single agent” value (P. aeruginosa PA14 [2]) is reported as “did not change significantly” and the “survival, single agent” value (S. aureus Newman) is reported as “neither NL1 nor Gm alone increased survival”.
